Where a chain is given by its changes, count along the chain named. “And” between values parts separate entries of the source, which are not always exact repeats. Identical values can stand only once. Marks after values point to notes of the source that are not given here.
Key:
human WT FABP1 T94T = target: T1, human WT FABP1 T94T (Homo sapiens, UniProt P07148); test: NBD-cholesterol fluorescence binding assay
T1 sequence (P07148 1-127): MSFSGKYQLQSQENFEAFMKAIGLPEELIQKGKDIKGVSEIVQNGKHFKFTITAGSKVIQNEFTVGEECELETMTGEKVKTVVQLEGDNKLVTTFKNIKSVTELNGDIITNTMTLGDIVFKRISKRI
Outline: (§1)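 Recombinant FABP1 was titrated into NBD-cholesterol held at 20 nM, below its critical micellar concentration; human proteins ran 0–3.6 μM. Excitation was 490 nm and emission spectra were taken at 515–600 nm, 24°C. Emission maxima came from spectral analysis. Kd and Bmax were obtained by fitting the binding curve to a hyperbola. Data are mean ± SE, n = 3–5.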

human FABP1 T94A variant = target: T2, human FABP1 T94A variant (Homo sapiens, UniProt P07148, T94A); test: NBD-cholesterol fluorescence binding assay
T2 sequence (P07148 1-127 T94A): T1 sequence (P07148 1-127) with T94A
Outline: as §1

rat FABP1 [1] = target: T3, rat FABP1 (Rattus norvegicus, UniProt P02692); test: NBD-cholesterol fluorescence binding assay
T3 sequence (P02692 1-127): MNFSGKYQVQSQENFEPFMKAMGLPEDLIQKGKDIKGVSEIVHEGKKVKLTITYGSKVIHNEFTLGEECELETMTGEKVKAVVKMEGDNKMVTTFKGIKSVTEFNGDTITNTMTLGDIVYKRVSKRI
Outline: as §1

rat FABP1 [2] = target: T3, rat FABP1; test: Isothermal titration calorimetry; assay type: binding
[3] = aqueous; cited from earlier work
human WT FABP1 = target: T4, human WT FABP1 (Homo sapiens, UniProt P07148); test: Isothermal titration calorimetry; assay type: binding
T4 sequence (P07148 1-127): T1 sequence (P07148 1-127)

human T94A variant FABP1 = target: T5, human T94A variant FABP1 (Homo sapiens, UniProt P07148, T94A); test: Isothermal titration calorimetry; assay type: binding
T5 sequence (P07148 1-127 T94A): T1 sequence (P07148 1-127) with T94A

[4] = NBD-cholesterol 20nM bound to protein, excitation 490 nm, 24°C
[5] = NBD-cholesterol 20nM, FABP1 0–3.6 μM, hyperbola fit
[6] = NBD-cholesterol 20nM, FABP1 0–3.6 μM, hyperbola fit, 24°C

C[C@H](CNc1ccc([N+](=O)[O-])c2nonc12)[C@H]1CC[C@H]2[C@@H]3CC=C4C[C@@H](O)CC[C@]4(C)[C@H]3CC[C@]12C [NBD-cholesterol, 22-(N-(7-nitrobenz-2-oxa-1,3-diazol-4-yl)-amino)-23, 24-bisnor-5-cholen-3β-ol]
Emission max (human WT FABP1 T94T; [4]): 544 nm and 543.9 ± 0.5 ^d nm
Bmax (fluorescence intensity at saturation) (human WT FABP1 T94T; [5]): 72.4 ± 7.7 A.U.
Kd (human WT FABP1 T94T; [6]): 1770 ± 430 nM
blue shift of emission maximum, bound versus aqueous buffer (human WT FABP1 T94T; normalized spectra): ~21 nm
fold higher affinity for NBD-cholesterol than WT (human FABP1 T94A variant): more than 3 fold
fold lower Kd than WT FABP1 T94T (human FABP1 T94A variant): 3.5 fold
maximal fluorescence intensity lower than when bound to WT FABP1 T94T (human FABP1 T94A variant): ~40%
shift of maximum emission, T94A variant compared to WT FABP1 T94T (human FABP1 T94A variant): 5 nm
Emission max (human FABP1 T94A variant; [4]): 549 nm and 548.9 ± 1.0 ^d, ^e nm
Bmax (fluorescence intensity at saturation) (human FABP1 T94A variant; [5]): 43.4 ± 3.3 ^d, ^e A.U.
Kd (human FABP1 T94A variant; [6]): 510 ± 150 nM
Emission max (rat FABP1 [1]; [4]): 540.7 ± 0.7 nm
Bmax (fluorescence intensity at saturation) (rat FABP1 [1]; [5]): 68.2 ± 7.1 A.U.
Kd (rat FABP1 [1]; [6]): 480 ± 120 nM

CC(C)CCC[C@@H](C)[C@H]1CC[C@H]2[C@@H]3CC=C4C[C@@H](O)CC[C@]4(C)[C@H]3CC[C@]12C [cholesterol]
Kd (rat FABP1 [2]): 600 ± 200 nM
TΔS (rat FABP1 [2]; ITC, 25 °C, pH 8.0): 5.98 ± 0.72 kcal/mol
n, binding stoichiometry (rat FABP1 [2]; ITC, 25 °C, pH 8.0): 0.9 ± 0.1 mol/mol
ΔG, Gibbs free energy change (rat FABP1 [2]; ITC, 25 °C, pH 8.0): -9.8 ± 0.48 kcal/mol
ΔH, enthalpy change (rat FABP1 [2]; ITC, 25 °C, pH 8.0): -3.59 ± 0.24 kcal/mol
critical micellar concentration [3]: ~30 nM
Kd (human WT FABP1): 1300 ± 400 nM
TΔS (human WT FABP1; ITC, 25 °C, pH 8.0): 5.02 ± 0.48 kcal/mol
n, binding stoichiometry (human WT FABP1; ITC, 25 °C, pH 8.0): 0.8 ± 0.2 mol/mol
ΔG, Gibbs free energy change (human WT FABP1; ITC, 25 °C, pH 8.0): -9.08 ± 0.72 kcal/mol
ΔH, enthalpy change (human WT FABP1; ITC, 25 °C, pH 8.0): -4.06 ± 0.48 kcal/mol
Kd (human T94A variant FABP1): 500 ± 100 nM
TΔS (human T94A variant FABP1; ITC, 25 °C, pH 8.0): 5.26 ± 0.24 kcal/mol
n, binding stoichiometry (human T94A variant FABP1; ITC, 25 °C, pH 8.0): 0.7 ± 0.2 mol/mol
ΔG, Gibbs free energy change (human T94A variant FABP1; ITC, 25 °C, pH 8.0): -10.8 ± 0.72 kcal/mol
ΔH, enthalpy change (human T94A variant FABP1; ITC, 25 °C, pH 8.0): −23 ± 4 ^b kJ/mol
fold higher cholesterol-binding affinity than WT FABP1 T94T (human T94A variant FABP1; NBD-cholesterol fluorescence and cholesterol ITC binding assays): 3 fold
